Laboratory results published in ChEMBL document CHEMBL4152256, “Structure-activity relationship of new antimalarial 1-aryl-3-susbtituted propanol derivatives: Synthesis, preliminary toxicity profiling, parasite life cycle stage studies, target exploration, and targeted delivery” (Eur J Med Chem, 2018).
Calls of active or inactive are those of the source. The calls are words filed in the database; no cut-off is given here.

What was measured:
[1] = Genotoxicity in Salmonella typhimurium TA1535 harboring pSK1002 assessed as umu gene induction at 1 mg/ml in absence of Sprague-Dawley rat liver S9 fraction after by SOS/umu assay relative to control; format: toxicity, organism-based; conditions: salmonella enterica subsp. enterica serovar typhimurium, read-out: FC
[2] = Genotoxicity in Salmonella typhimurium TA1535 harboring pSK1002 assessed as survival at 1 mg/ml in presence of Sprague-Dawley rat liver S9 fraction after by SOS/umu assay relative to control; format: toxicity, organism-based; conditions: salmonella enterica subsp. enterica serovar typhimurium, read-out: Survival
[3] = Genotoxicity in Salmonella typhimurium TA1535 harboring pSK1002 assessed as umu gene induction at 1 mg/ml in presence of Sprague-Dawley rat liver S9 fraction after by SOS/umu assay relative to control; format: toxicity, organism-based; conditions: salmonella enterica subsp. enterica serovar typhimurium, read-out: FC
[4] = Drug encapsulation in liposomes assessed as encapsulation efficiency in citrate/phosphate buffered measured after ultracentrifugation by UV/Vis spectroscopy relative to untreated control; format: physicochemical; conditions: artificial membrane
Method in brief: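 Compound loaded into DSPC:cholesterol:DSPE-PEG2000-Mal:DOPE-Rho (84.5:10:5:0.5) liposomes using a citrate (pH 4.0)/PBS pH gradient. Drug measured by UV/vis after SDS disruption at each step: citrate liposomes, after buffer exchange to PBS (chloroquine added to preformed liposomes here), and after ultracentrifugation. Encapsulation efficiency = % of drug that is encapsulated out of total drug in the sample.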

Plasmodium falciparum [5] = assay: Antiplasmodial activity against Plasmodium falciparum FCR-3 sporozoites infected in human primary hepatocytes treated simultaneously with infection by DAPI staining based HCS analysis; format: functional, organism-based, FCR-3/Gambia
[6] = Selectivity index, ratio of CC50 for human HepG2A16 cells to IC50 for GFP-fused Plasmodium berghei sporozoites infected in human HepG2A16 cells; format: toxicity, cell-based; conditions: read-out: Ratio CC50/IC50
Method in brief: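 HepG2-A16 cells were grown at 3 × 10^4 per well on collagen and infected with GFP P. berghei sporozoites (5 × 10^3 to 1 × 10^4 per well) from A. stephensi salivary glands. Compounds were added at infection, from 10 µg/mL top plus seven serial dilutions, and refreshed at 3 h and then every 24 h. After 40 h at 37 °C, EEFs were methanol-fixed, anti-Hsp70 immunolabelled and counted by high-content imaging. SI = HepG2 CC50 / liver-stage IC50.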

Plasmodium falciparum [7] = assay: Ratio of IC50 for antiplasmodial activity against Plasmodium falciparum 3D7 late stage forms infected in immunoliposome encapsulated compound pre-loaded human RBC by [3H]-hypoxanthine incorporation assay to IC50 for antiplasmodial activity against Plasmodium falciparum 3D7 late stage forms infected in human non-washed human RBC containing full drug dosages by [3H]-hypoxanthine incorporation assay; format: functional
[8] = Drug internalization in liposomes assessed as zeta potential at 500 uM in presence of pH 7.4 PBS buffer solution (reference value: -16.48 mV); format: physicochemical; conditions: artificial membrane, pH 7.4, 500 µM
Method in brief: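 Zeta potential of liposomes loaded with compound (500 µM drug per 10 mM lipid), measured in the pH 4.0 citrate hydration buffer and again after buffer exchange to PBS pH 7.4; drug-free liposomes of the same lipid composition served as reference.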

Plasmodium falciparum [9] = assay: Ratio of IC50 for antiplasmodial activity against chloroquine-sensitive Plasmodium falciparum 3D7 ring forms infected in human RBC incubated for 15 mins followed by compound removal and further incubation for 48 hrs by [3H]-hypoxanthine incorporation assay to IC50 for antiplasmodial activity against chloroquine-sensitive Plasmodium falciparum 3D7 ring forms infected in human RBC using compound …; format: functional
[10] = target: T1, HSP90 (Plasmodium falciparum 3D7) (UniProt Q8IL32); assay: Binding affinity to Plasmodium falciparum HSP90 nucleotide binding domain by SPR analysis
T1 sequence (whole entry): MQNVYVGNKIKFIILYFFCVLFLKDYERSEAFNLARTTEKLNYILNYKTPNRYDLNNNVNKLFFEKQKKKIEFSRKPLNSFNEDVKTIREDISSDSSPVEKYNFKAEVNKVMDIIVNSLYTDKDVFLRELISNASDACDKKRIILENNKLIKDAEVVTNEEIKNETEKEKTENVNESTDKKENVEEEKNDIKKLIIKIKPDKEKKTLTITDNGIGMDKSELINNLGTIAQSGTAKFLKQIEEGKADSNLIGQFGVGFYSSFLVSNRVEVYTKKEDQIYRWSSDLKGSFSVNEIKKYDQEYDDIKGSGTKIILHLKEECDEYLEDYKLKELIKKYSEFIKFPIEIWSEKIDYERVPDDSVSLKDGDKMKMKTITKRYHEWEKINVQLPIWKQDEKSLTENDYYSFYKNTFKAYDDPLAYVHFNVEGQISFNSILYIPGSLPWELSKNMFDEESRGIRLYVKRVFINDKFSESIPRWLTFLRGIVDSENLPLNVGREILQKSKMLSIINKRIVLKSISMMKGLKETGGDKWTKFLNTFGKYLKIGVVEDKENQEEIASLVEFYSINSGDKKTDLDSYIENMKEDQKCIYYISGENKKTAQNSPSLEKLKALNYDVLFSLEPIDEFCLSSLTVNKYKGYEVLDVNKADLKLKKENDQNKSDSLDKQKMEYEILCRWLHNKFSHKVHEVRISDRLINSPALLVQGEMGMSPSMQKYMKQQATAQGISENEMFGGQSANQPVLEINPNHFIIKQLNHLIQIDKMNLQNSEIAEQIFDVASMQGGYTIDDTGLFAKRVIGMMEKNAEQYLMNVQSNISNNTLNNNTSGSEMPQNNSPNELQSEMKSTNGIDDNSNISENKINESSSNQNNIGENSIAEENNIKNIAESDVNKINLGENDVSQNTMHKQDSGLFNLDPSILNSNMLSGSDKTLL
Method in brief: (§1)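 Purified PfHsp90 and PfGRP94 nucleotide-binding domains were amine-coupled to a CM5 chip (3000 and 7000 RU, respectively), with a blank reference surface. Seven compound concentrations (0.4 nM–1 mM) were injected in triplicate at 30 µL/min, 25 °C, in random order. Running buffer: 10 mM HEPES pH 7.4, 150 mM NaCl, 0.005% P20, 1% DMSO, 2 mM MgCl2. Kd came from double-referenced sensorgrams.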

Plasmodium falciparum [11] = assay: Binding affinity to Plasmodium falciparum GRP94 nucleotide binding domain by SPR analysis; method in brief: as §1
Plasmodium falciparum [12] = assay: Binding affinity to Plasmodium falciparum GRP94 nucleotide binding domain at 0.5 mM by SYPRO orange dye based DSF analysis
Method in brief: (§2)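 Recombinant P. falciparum Hsp90 or GRP94 nucleotide-binding domain (0.05–0.2 mg/mL, optimized per protein) in 25 mM HEPES pH 7.5, 250 mM NaCl. Compound final concentration was 0.5 mM, with SYPRO Orange at 1:1000. Samples were heated from 18 to 90 °C at 1 °C/min. Tm was taken as the Boltzmann-fit inflection point. ΔTm = Tm with ligand minus Tm without, and shifts beyond ±1 °C were counted significant.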

[13] = target: T1, HSP90 (Plasmodium falciparum 3D7); assay: Binding affinity to Plasmodium falciparum HSP90 nucleotide binding domain at 0.5 mM by SYPRO orange dye based DSF analysis; method in brief: as §2
[14] = Genotoxicity in Salmonella typhimurium TA1535 harboring pSK1002 assessed as survival at 0.0005 mg/ml in absence of Sprague-Dawley rat liver S9 fraction after by SOS/umu assay relative to control; format: toxicity, organism-based; conditions: salmonella enterica subsp. enterica serovar typhimurium, read-out: Survival
[15] = Genotoxicity in Salmonella typhimurium TA1535 harboring pSK1002 assessed as survival at 0.0005 mg/ml in presence of Sprague-Dawley rat liver S9 fraction after by SOS/umu assay relative to control; format: toxicity, organism-based; conditions: salmonella enterica subsp. enterica serovar typhimurium, read-out: Survival
[16] = Genotoxicity in Salmonella typhimurium TA1535 harboring pSK1002 assessed as umu gene induction at 0.0005 mg/ml in presence of Sprague-Dawley rat liver S9 fraction after by SOS/umu assay relative to control; format: toxicity, organism-based; conditions: salmonella enterica subsp. enterica serovar typhimurium, read-out: FC

| Compound | fold induction at 1 mg/ml [1] | viability at 1 mg/ml [2] [%] | fold induction at 1 mg/ml [3] | IC50 (Plasmodium falciparum [5]) | selectivity ratio [6] | Activity [10] | Activity (Plasmodium falciparum [11]) | Activity (Plasmodium falciparum [12]) | Activity [13] | further results |
| --- | --- | --- | --- | --- | --- | --- | --- | --- | --- | --- |
| OC(CCN1CCN(c2ccccc2C(F)(F)F)CC1)c1ccc(F)c2ccccc12 (stereo in doubt; 55) | 0.3 | 164 | 0.4 |  |  |  |  |  |  |  |
| OC(CCN1CCN(c2ccccc2C(F)(F)F)CC1)c1ccc(F)cc1 (stereo not drawn) | 0.1 | 97 | 0.3 |  |  |  |  |  |  |  |
| N#Cc1ccc(N2CCC(NCCC(O)c3ccc(F)c4ccccc34)CC2)c(C(F)(F)F)c1 (stereo in doubt; 72) |  |  |  | Not Active | 2.3 |  |  |  |  | Activity [4]: 101.4%; Ratio IC50 (Plasmodium falciparum [7]): 1.5; Activity [8]: -18.2 mV; Ratio IC50 (Plasmodium falciparum [9]): 5.9 |
| COc1ccccc1C1=CCN(CCC(O)c2ccc(F)cc2)CC1 (stereo not drawn) | 0.3 | 32.2 | 1 |  |  |  |  |  |  |  |
| COc1ccccc1N1CCN(CCC(O)c2ccc(F)c3ccccc23)CC1 (stereo not drawn) |  |  |  |  |  | inactive | inactive | inactive | inactive |  |
| OC(CCN1CCN(C(c2ccccc2)c2ccccc2)CC1)c1ccc(F)c(F)c1 (stereo not drawn) |  |  |  |  |  |  |  |  |  | viability at 0.0005 mg/ml [14]: 110%; viability at 0.0005 mg/ml [15]: 94.7%; fold induction at 0.0005 mg/ml [16]: 1 |
| N#Cc1ccc(N2CCC(NCCC(O)c3ccc(F)c4ccccc34)CC2)c(Cl)c1 (stereo not drawn) |  |  |  | Not Active | 2.3 | inactive | inactive | inactive | inactive |  |
| OC(CCN1CCN(C(c2ccccc2)c2ccccc2)CC1)c1ccc(F)c2ccccc12 (stereo not drawn) |  |  |  | Not Active | 3.7 | inactive | inactive | inactive | inactive |  |
| N#Cc1ccc(N2CCC(NCCC(O)c3ccc(F)c4ccccc34)CC2)c(Br)c1 (stereo not drawn) |  |  |  |  |  | inactive | inactive | inactive | inactive |  |
